“And” between values parts separate entries of the source, which are not always exact repeats. Equal entries are not always repeated.
Legend:
Assay type in all cases: biochemical, Lytechinus pictus
[1] = tested on: caffeine-induced Ca^2+ release (RyRs); assay: caffeine-induced Ca^2+ release in sea urchin egg homogenate; conditions: 10 mM caffeine
Procedure, shortened: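 Lytechinus pictus egg homogenate loaded with Ca2+ by 20-fold dilution over 3 h at 17°C in GluIM plus ATP-regenerating system; Fluo-3 3 μM final, stirred cuvette, ex 506/em 526 nm. Test compound preincubated 2 min, then 10 mM caffeine. Fluorescence converted to [Ca2+] using 0.5 mM EGTA and 10 mM CaCl2 for Fmin/Fmax. Sigmoidal concentration-response fit; mean ± SEM, n = 4–7.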

[2] = tested on: cADPR-induced Ca^2+ release (RyRs); assay: cADPR-induced Ca^2+ release in sea urchin egg homogenate
Procedure, shortened: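 Egg homogenate from Lytechinus pictus diluted 20-fold over 3 h at 17°C in GluIM with ATP regeneration; 3 μM Fluo-3 final, calibrated with EGTA/CaCl2. Test compound or DMSO preincubated 2 min before 0.3 μM cADPR (sub-maximal). For the time course, 30 μM test compound was preincubated 10–120 s. cADPR concentration-response was run after 2 min with 30 μM or DMSO. Sigmoidal fits; mean ± SEM, n = 4–9.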

[3] = tested on: IP3-induced Ca^2+ release (IP3Rs); assay: IP3-induced Ca^2+ release in sea urchin egg homogenate
Procedure, shortened: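 Lytechinus pictus egg homogenate (GluIM, pH 7.2, with ATP-regenerating system) diluted 20-fold over 3 h at 17°C to 2.5% v/v. Fluo-3 3 μM final, ex 506/em 526 nm, stirred cuvette. Test compound or DMSO preincubated 2 min, then sub-maximal IP3 chosen from a dose-response curve. Signal calibrated to [Ca2+] with 0.5 mM EGTA then 10 mM CaCl2. Sigmoidal fit; mean ± SEM, n = 4–7.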

Cn1c(=O)c2c(ncn2C)n(C)c1=O [caffeine]
raw control ∆[Ca^2+] with caffeine ([1]; no inhibitor): 80 ± 5 nM

c1ccc(CN(CCN(Cc2ccccn2)Cc2ccccn2)Cc2ccccn2)nc1 [TPEN, N,N,N’,N’- tetrakis(2-pyridylmethyl)ethylenediamine]
effect on cADPR-induced Ca^2+ release ([2]; preincubation 2 minutes, then 0.3 μM cADPR, magnitude and kinetics): inhibited cADPR-induced Ca^2+ release

O=P(O)(O)O[C@@H]1[C@H](O)[C@H](O)[C@@H](OP(=O)(O)O)[C@H](OP(=O)(O)O)[C@H]1O [IP3, inositol 1,4,5-trisphosphate]
raw control ∆[Ca^2+] with IP3 ([3]; sub-maximal IP3, no inhibitor): 94 ± 1 nM

COc1ccccc1OCCNCC(O)COc1cccc2[nH]c3ccccc3c12 (stereo not drawn) [carvedilol]
inhibition of IP3-induced Ca^2+ release (extent) ([3]; sub-maximal IP3, preincubation 2 minutes, Fig. 4): 47% | inhibition of caffeine-induced Ca^2+ release (extent) ([1]; preincubation 2 minutes): > 80% | inhibition of cADPR-induced Ca^2+ release (extent) ([2]; 0.3 μM cADPR, extent of inhibition at high carvedilol concentration): > 80% | time of preincubation to maximal suppression of cADPR-induced Ca^2+ release ([2]; carvedilol 30 μM, no further inhibition at longer incubations): ≤ 10 s

N=c1c2ncn3c2ncn1[C@@H]1O[C@H](COP(=O)(O)OP(=O)(O)OC[C@H]2O[C@@H]3[C@H](O)[C@@H]2O)[C@@H](O)[C@H]1O [cADPR]
raw control response ∆[Ca^2+] with cADPR ([2]; 0.3 μM cADPR, no inhibitor): 72 ± 5 nM and 76 ± 4 nM and 72 ± 4 nM and 85 ± 3 nM and 75 ± 4 nM | EC50 ([2]; read-out: EC50 of cADPR for Ca^2+ release (concentration-response curve), sea urchin egg homogenate, Fig. 2b): ~250 nM

— publication PMC5531262 (Messenger (Los Angeles, Calif. : Print), 2016)
